The nature of series [1]: AUC (0 to 24 hrs) in Balb/C mouse at 10 mg/kg, po. Type of series: ADME, organism-based. Set-up: time < 24 hr, dose 10 mg/kg, route oral. Conditions: in vivo. In a few lines:
(§1)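 Male Balb/C mice dosed orally once at 10 mg/kg in PEG300/TPGS/ethanol (90/5/5 v/v/v).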

Series [2] concerns the target T1, Tyrosine-protein kinase BTK (Homo sapiens, UniProt Q06187). Kind of series: Inhibition of His-tagged full length human recombinant BTK expressed in baculovirus using fluoresceinated peptide substrate after 60 mins by fluorescent electrophoretic separation.
The species entered for another series is Homo sapiens. Briefly: Selectivity ratio of IC50 for GST-tagged human recombinant LCK using FITC-AHAEGIYLFKKK-NH2 as substrate to IC50 for His-tagged full length human recombinant BTK expressed in baculovirus. In a few lines: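 Fold selectivity is the LCK enzyme IC50 divided by the BTK enzyme IC50. The footnotes give each IC50 as the mean of three (or at least three) determinations, with some as single determinations.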

Series [3] in a line: Cmax in Balb/C mouse at 10 mg/kg, po. Type of series: ADME, organism-based. Also on record: dose 10 mg/kg, route oral. Conditions: in vivo. In a few lines: as §1
Series [4] in a line: Permeability of the compound at pH 7 by PAMPA. Type of series: ADME. Conditions: for Papp: read-out: permeability. In general terms: The PAMPA barrier holds no transporters, so it reflects passive diffusion.
The nature of series [5]: Drug metabolism in human liver microsomes assessed as aniline metabolite formation. Type of series: ADME, Microsome. In a few lines:
(§2)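 Compounds were incubated with human or rat liver microsomes. Metabolites were profiled for hydrolysis to the aniline and, where applicable, for N-dealkylation giving the bis-aniline.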

A short description of series [6]: Drug metabolism in rat liver microsomes assessed as aniline metabolite formation. Type of series: ADME, Microsome. The essentials: as §2
On the technique in general: Liver microsomes are a subcellular fraction often used to study metabolism.

The target in series [7] is T1, Tyrosine-protein kinase BTK. Briefly: Inhibition of BTK in human RamosB cells assessed as suppression of BCR/anti-IgM stimulated calcium flux pre-incubated for 1 hr followed by BCR/anti-IgM stimulation. Type of series: cell-based. For orientation: A change in cytosolic calcium serves as a functional read-out for many receptors and channels.
A short description of series [8]: Drug metabolism in human liver microsomes assessed as bis-aniline metabolite formation. Type of series: ADME, Microsome. The essentials: as §2
A short description of series [9]: Toxicity in mouse administered orally as multiple day dosing schedule. To be noted: in vivo, po.
A short description of series [10]: Drug metabolism in rat liver microsomes assessed as bis-aniline metabolite formation. Type of series: ADME, Microsome. The essentials:
as §2

The next series has as its system Mus musculus. Briefly: Decrease in anti-KLH IgM titers in chronic Balb/C mouse KLH antibody response model at 30 mg/kg, po administered through oral gavage after 14 days by ELISA. Type of series: functional, organism-based. To be noted: in the assay text read “IgG” for “IgM”. In a few lines: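 Chronic KLH challenge model in mice with compound given by mouth. Anti-KLH IgM appears in the first week after challenge. Switching to IgG anti-KLH is evident by day 14.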

The nature of series [11]: Stability in mouse liver microsomes. Type of series: ADME, Microsome.

Active and inactive are the calls of the source. No cut-off for these calls is given here.

T1 sequence (Q06187 whole entry): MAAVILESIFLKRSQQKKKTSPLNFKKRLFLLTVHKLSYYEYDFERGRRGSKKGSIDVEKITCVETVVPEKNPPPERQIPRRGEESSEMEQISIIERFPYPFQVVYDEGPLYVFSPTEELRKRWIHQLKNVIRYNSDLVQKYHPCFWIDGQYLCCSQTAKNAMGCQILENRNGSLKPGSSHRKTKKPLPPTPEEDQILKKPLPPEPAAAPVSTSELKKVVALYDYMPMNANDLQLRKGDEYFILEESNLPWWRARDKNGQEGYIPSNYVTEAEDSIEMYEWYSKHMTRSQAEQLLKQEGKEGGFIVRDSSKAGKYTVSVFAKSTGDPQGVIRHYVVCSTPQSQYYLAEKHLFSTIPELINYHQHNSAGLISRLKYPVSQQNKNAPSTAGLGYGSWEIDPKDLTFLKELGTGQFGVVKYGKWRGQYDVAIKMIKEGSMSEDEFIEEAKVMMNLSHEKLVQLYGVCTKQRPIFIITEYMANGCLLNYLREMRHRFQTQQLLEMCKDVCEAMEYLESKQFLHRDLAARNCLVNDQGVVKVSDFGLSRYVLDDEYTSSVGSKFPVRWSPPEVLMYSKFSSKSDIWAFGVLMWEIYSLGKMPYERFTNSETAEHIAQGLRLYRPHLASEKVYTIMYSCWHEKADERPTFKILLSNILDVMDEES

The AUC(0-t) is exposure summed from dosing to a finite time, without extrapolation to infinity. What is called IC50 is the point on the concentration scale where inhibition reaches its midpoint. The term Cmax denotes the highest concentration seen after dosing. Consider `Cc1c(NC(=O)c2ccc(F)cn2)cccc1-c1ccc(C(N)=O)c2[nH]c3cc(C(=O)N4CCN(C)CC4)ccc3c12`, for which the AUC(0-t) at 24 h in [1] is 5 µM·h. Besides, in [2], the IC50 was determined as 9 nM. Moreover, in the series listed under Homo sapiens, the Ratio IC50 turned out to be 9. In [3], the Cmax came out at 1.57 µM. Further, the Papp in [4] is 58.7 ×10⁻⁶ cm/s. Also, the Drug metabolism result in series [5] and in [6] was “Metabolite_Detected” in each case.

The compound `Cc1c(-c2ccc(C(N)=O)c3[nH]c4cc(C(C)(C)O)ccc4c23)cccc1-n1cnc2c(F)cccc2c1=O` yielded an AUC(0-t) at 24 h in series [1] of 63 µM·h. The values for the concentration for half-maximal inhibition (IC50) in series [2] and in [7] were 2 nM and 34 nM, respectively. Further, in the series filed under Homo sapiens, the Ratio IC50 is 88. This compound yielded a Cmax in series [3] of 6.85 µM.

`Cc1c(-c2ccc(C(N)=O)c3[nH]c4cc(C(C)(C)O)ccc4c23)cccc1N1CCc2ccccc2C1=O`: the IC50 in [2] worked out at 3 nM; in series [7], 26 nM. Besides, in the series listed under Homo sapiens, the Ratio IC50 is 33.

`Cc1c(-c2ccc(C(N)=O)c3[nH]c4cc(C(C)(C)O)ccc4c23)cccc1N1Cc2ccccc2C1=O`: the values for the IC50 in [2] and in series [7] were 5 nM and 154 nM, respectively. Moreover, in the series listed under Homo sapiens, the Ratio IC50 was determined as 25.

Consider `Cc1c(NC(=O)c2ccc(F)cc2)cccc1-c1ccc(C(N)=O)c2[nH]c3cc(C(=O)N4CCN(C)CC4)ccc3c12`, for which the AUC(0-t) at 24 h in series [1] was 0.4 µM·h. In series [2], the IC50 amounted to 5 nM. In the series filed under Homo sapiens, the Ratio IC50 turned out to be 15. The compound also gave a maximum concentration (Cmax) in series [3] of 0.09 µM. Also, the Papp in series [4] turned out to be 14.7 ×10⁻⁶ cm/s.

In turn, `Cc1c(-c2ccc(C(N)=O)c3[nH]c4cc(CO)ccc4c23)cccc1-n1cnc2ccccc2c1=O` registered an AUC(0-t) at 24 h in [1] of 14 µM·h. For the same compound, the IC50 in series [2] came out at 3 nM; in series [7] it was 22 nM. For the same compound, the Ratio IC50 in the series filed under Homo sapiens was found to be 146. Also, the Cmax in series [3] was 4.65 µM.

As for `CC(C)(O)c1ccc2c(c1)[nH]c1c(C(N)=O)ccc(-c3cccc(-n4cnc5ccccc5c4=O)c3F)c12`, the AUC(0-t) at 24 h in series [1] turned out to be 19 µM·h. In series [3], this compound returned a Cmax of 2.1 µM.

As to `Cc1c(-c2ccc(C(N)=O)c3[nH]c4cc(C(C)(C)O)ccc4c23)cccc1-n1cnc2ccc(F)cc2c1=O`, the AUC(0-t) at 24 h in series [1] stood at 113 µM·h. Besides, the 50% inhibitory concentration (IC50) in [2] came out at 7 nM; in [7], 40 nM. Further, the Ratio IC50 in the series filed under Homo sapiens is 52. In addition, the peak level in [3] (Cmax) was 9.77 µM.

Regarding `Cc1c(NC(=O)c2ccc(F)cc2)cccc1-c1ccc(C(N)=O)c2[nH]c3cc(NC(C)C)ccc3c12`, in [1], the AUC(0-t) at 24 h was 36 µM·h. For the same compound, the IC50 in series [2] is 11 nM. In the series filed under Homo sapiens, the Ratio IC50 is 61. Also, the peak level in series [3] (Cmax) was 7.96 µM. The permeability result in series [4] is “Impermeable”. Further, the Drug metabolism result in [5], in series [6], in series [8] and in series [10] was “Metabolite_Detected” throughout. For the same compound, in series [9], the Activity result was “Toxic”.

In the case of `Cc1c(-c2ccc(C(N)=O)c3[nH]c4cc(C(C)(C)O)ccc4c23)cccc1-n1cnc2cc(F)ccc2c1=O`, the AUC(0-t) at 24 h in series [1] amounted to 120 µM·h. The IC50 in series [2] amounted to 2 nM; in series [7] it was 24 nM. Further, the Ratio IC50 in the series filed under Homo sapiens was found to be 89. Further, the highest level in series [3] (Cmax) was 8.06 µM.

As to `Cc1c(-c2ccc(C(N)=O)c3[nH]c4cc(C(C)(C)O)ccc4c23)cccc1-n1ccc2ccccc2c1=O`, the IC50 was 5 nM in [2] and 144 nM in series [7]. Also, the Ratio IC50 in the series listed under Homo sapiens came to 44.

The compound `Cc1c(-c2ccc(C(N)=O)c3[nH]c4cc(C(C)(C)O)ccc4c23)cccc1N1Cc2ccc(F)cc2C1=O` displayed an AUC(0-t) at 24 h in series [1] of 41 µM·h. Also, the IC50 in series [2] was determined as 2 nM; in [7] it was 48 nM. The Ratio IC50 in the series listed under Homo sapiens stood at 48. In series [3], this compound came in with a Cmax of 4.41 µM. Besides, the result in the series with Mus musculus was inactive. The Stability entry in series [11] is reported as “Stable”.

`Cc1c(-c2ccc(C(N)=O)c3[nH]c4cc(C(=O)N5CCN(C)CC5)ccc4c23)cccc1N1Cc2ccccc2C1=O` came in with an AUC(0-t) at 24 h in series [1] of 0.3 µM·h. Besides, the concentration for half-maximal inhibition (IC50) in series [2] was determined as 5 nM; in [7], 238 nM. In the series filed under Homo sapiens, the Ratio IC50 worked out at 14. In [3], this compound showed a peak concentration (Cmax) of 0.178 µM.

With `Cc1c(-c2ccc(C(N)=O)c3[nH]c4cc(C(C)(C)O)ccc4c23)cccc1-n1cnc2cccc(F)c2c1=O`, in [1], the AUC(0-t) at 24 h came out at 58 µM·h. Besides, the IC50 was found to be 5 nM in [2] and 18 nM in series [7]. In the series filed under Homo sapiens, the Ratio IC50 was 61. Besides, the concentration in series [3] peaked (Cmax) at 6.74 µM.

For the origin of these results see ChEMBL document CHEMBL4428066, “Small Molecule Reversible Inhibitors of Bruton's Tyrosine Kinase (BTK): Structure-Activity Relationships Leading to the Identification of 7-(2-Hydroxypropan-2-yl)-4-[2-methyl-3-(4-oxo-3,4-dihydroquinazolin-3-yl)phenyl]-9H-carbazole-1-carboxamide (BMS-935177)” (J Med Chem, 2016).
